The term IC50 denotes the midpoint of a concentration-inhibition curve.

Calls of active or inactive are those of the source. The calls are words filed in the database; no cut-off is given here.

This note sets out measurements from ChEMBL document CHEMBL4028809, “Dual-tail approach to discovery of novel carbonic anhydrase IX inhibitors by simultaneously matching the hydrophobic and hydrophilic halves of the active site” (Eur J Med Chem, 2017).

Assay [1] relates to MDA-MB-231. Description: Cytotoxicity against human MDA-MB-231 cells assessed as cell viability at 100 uM after 72 hrs under hypoxic condition by MTT assay. It is filed as functional. As to conditions: for viability at 100 µM: MDA-MB-231, 72 h, read-out: Activity. The method, boiled down: (§1)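 HT-29 or MDA-MB-231 cells seeded at 5 × 10^4 per well and stabilized 24 h at 37 °C, then exposed to a single 0.1 mM dose for 72 h, in hypoxia (0.5% O2, 5% CO2, balance N2, modular chamber) or normoxia (20% O2, 5% CO2). MTT at 5 mg/mL added for 4 h; formazan dissolved in DMSO; absorbance read at 540 nm.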

Assay [2] addresses Carbonic anhydrase 9 (Homo sapiens, UniProt Q16790). Description: Inhibition of recombinant human carbonic anhydrase 9 using 4-nitrophenylacetate as substrate pretreated for 15 mins prior to test by spectrophotometric method.
Assay [3] concerns HT-29. Description: Cytotoxicity against human HT-29 cells assessed as cell viability at 100 uM after 72 hrs under normoxic condition by MTT assay relative to control. It is filed as functional. As to conditions: for viability at 100 µM: HT-29, 72 h, read-out: Activity. Summed up:
as §1
In general terms: Formazan colour is commonly taken as a measure of viable cells.

The test system of assay [4] is MDA-MB-231. In words: Cytotoxicity against human MDA-MB-231 cells assessed as cell viability at 100 uM after 72 hrs under normoxic condition by MTT assay. Particulars: for viability at 100 µM: MDA-MB-231, 72 h, read-out: Activity. It is filed as functional. Summed up: as §1
The test system of assay [5] is HT-29. Description: Cytotoxicity against human HT-29 cells assessed as cell viability at 100 uM after 72 hrs under hypoxic condition condition by MTT assay relative to control. It is filed as functional. As to conditions: for viability at 100 µM: HT-29, 72 h, read-out: Activity. Summed up:
as §1

Assay [6] has as its target Carbonic anhydrase 2 (Homo sapiens, UniProt P00918). In words: Inhibition of recombinant human carbonic anhydrase 2 using 4-nitrophenylacetate as substrate pretreated for 15 mins prior to test by spectrophotometric method.

As to `COc1cc(/C=C/C(=O)N[C@@H]2[C@@H](O)[C@H](O)[C@@H](CO)O[C@H]2NC(=S)Nc2ccc(S(N)(=O)=O)cc2)cc(OC)c1OC`, the viability at 100 µM lay in the range of 69.5 to 79.9% in assay [1], 73 to 79% in assay [3], 89 to 99% in assay [4] and 63 to 77% in assay [5]. In addition, in assay [2], the IC50 came out at 46 nM.

As to `COc1ccc(/C=C/C(=O)N[C@H]2[C@H](OC)O[C@H](CO)[C@@H](O)[C@@H]2O)cc1`, in assay [2], the IC50 came to 20000 nM.

Turning to `COc1cccc(/C=C/C(=O)N[C@@H]2[C@@H](O)[C@H](O)[C@@H](CO)O[C@H]2NC(=S)Nc2ccc(S(N)(=O)=O)cc2)c1OC`, the viability at 100 µM in assay [1] was 69.5 to 79.9%; in assay [3], 73 to 79%; in assay [4], 89 to 99%; in assay [5], 63 to 77%. Besides, the IC50 in assay [2] is 33 nM.

As for `COc1ccccc1/C=C/C(=O)N[C@@H]1[C@@H](O)[C@H](O)[C@@H](CO)O[C@H]1NC(=S)Nc1ccc(S(N)(=O)=O)cc1`, the viability at 100 µM in assay [1] is 69.5 to 79.9%; in assay [3], 73 to 79%; in assay [4], 89 to 99%; in assay [5] it was 63 to 77%. In addition, the IC50 in assay [2] amounted to 60 nM.

Turning to `N[C@@H]1[C@@H](O)[C@H](O)[C@@H](CO)O[C@H]1NC(=S)Nc1ccc(S(N)(=O)=O)cc1`, the IC50 in assay [2] is 667 nM; in assay [6], 203 nM.

As to `COc1ccc(/C=C/C(=O)O)cc1` [4-METHOXYCINNAMIC ACID], the figures for the IC50 in assay [2] and in assay [6] were 850000 nM and 760000 nM, respectively.

`COc1cccc(/C=C/C(=O)N[C@@H]2[C@@H](O)[C@H](O)[C@@H](CO)O[C@H]2NC(=S)Nc2ccc(S(N)(=O)=O)cc2)c1`: the viability at 100 µM in assay [1] lay in the range of 69.5 to 79.9%; in assay [3] it was 73 to 79%; in assay [4], 89 to 99%; in assay [5], 63 to 77%. The IC50 in assay [2] was determined as 95 nM.

As to `COc1ccc(/C=C/C(=O)N[C@@H]2[C@@H](O)[C@H](O)[C@@H](CO)O[C@H]2NC(=S)Nc2ccc(S(N)(=O)=O)cc2)c(OC)c1`, the result in assay [1], in assay [3], in assay [4] and in assay [5] was inactive. Moreover, the IC50 in assay [2] was 7 nM.

Take `COc1ccc(/C=C/C(=O)N[C@@H]2[C@@H](O)[C@H](O)[C@@H](CO)O[C@H]2NC(=S)Nc2ccc(S(N)(=O)=O)cc2)cc1`: the viability at 100 µM in assay [1] fell in the range of 69.5 to 79.9%; in assay [3] it was 73 to 79%; in assay [4], 89 to 99%; in assay [5] it was 63 to 77%. Also, in assay [2], the IC50 was 152 nM.

As for `COc1cc(OC)c(OC)cc1/C=C/C(=O)N[C@@H]1[C@@H](O)[C@H](O)[C@@H](CO)O[C@H]1NC(=S)Nc1ccc(S(N)(=O)=O)cc1`, the viability at 100 µM lay within 69.5 to 79.9% in assay [1], 73 to 79% in assay [3], 89 to 99% in assay [4] and 63 to 77% in assay [5]. In addition, the IC50 in assay [2] is 37 nM.

Turning to `CC(=O)Nc1nnc(S(N)(=O)=O)s1`, the result in assay [1], in assay [3], in assay [4] and in assay [5] was inactive.
